Results published in ChEMBL document CHEMBL1136739, “Modes of methyleneoxy bridging and their effect on tetrahydronaphthalene lignan cytotoxicity” (2003).

Tests used:
SF-539 = assay: Cytotoxicity against CNS SF-539 cell line; assay type: functional; conditions: Homo sapiens
In short: (§1)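 Tested in the 60 human cancer cell line panel, after a preliminary one-dose screen in three cell lines. The value is the molar concentration giving 50% growth inhibition (GI50), reported as log GI50 for each cell line.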

HCT-116 = assay: Cytotoxicity against colon HCT116 cell line; assay type: functional; conditions: Homo sapiens; in short: as §1
[1] = system: Panel (Carcinoma cell lines); assay: Mean graph midpoint for growth inhibition of all human cancer cell lines.; assay type: functional
In short: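 Mean graph midpoint: the average GI50 (molar) over all human cancer cell lines successfully tested in the 60 cell line panel, expressed as log GI50.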

HOP-62 = assay: Cytotoxicity against lung HOP-62 cell line; assay type: functional; conditions: Homo sapiens; in short: as §1
UACC-62 = assay: Cytotoxicity against melanoma UACC-62 cell line; assay type: functional; conditions: Homo sapiens; in short: as §1
OVCAR-3 = assay: Cytotoxicity against ovarian OVCAR-3 cell line; assay type: functional; conditions: Homo sapiens; in short: as §1
DU-145 = assay: Cytotoxicity against prostate DU-145 cell line; assay type: functional; conditions: Homo sapiens; in short: as §1
MDA-MB-435 (human) = assay: Cytotoxicity against breast MDA-MB-435 cell line
SN12C = assay: Cytotoxicity against renal SN12C cell line; assay type: functional; conditions: Homo sapiens; in short: as §1
SNB-75 = assay: Cytotoxicity against prostate CNS SNB-75 cell line; assay type: functional; conditions: Homo sapiens, in the assay text read “CNS” for “prostate CNS”; in short: as §1
SR = assay: Cytotoxicity against leukemia SR cell line; assay type: functional; conditions: Homo sapiens; in short: as §1
NCI-H322M = assay: Cytotoxicity against lung […] cell line; assay type: functional; conditions: Homo sapiens; in short: as §1
OVCAR-4 = assay: Cytotoxicity against […] OVCAR-4 cell line; assay type: functional; conditions: Homo sapiens; in short: as §1

SMILES	GI50 (SF-539) [µM]	GI50 (HCT-116) [µM]	GI50 [1] [µM]	GI50 (HOP-62) [µM]	GI50 (UACC-62) [µM]	GI50 (OVCAR-3) [µM]	GI50 (DU-145) [µM]	GI50 (MDA-MB-435 (human)) [µM]	GI50 (SN12C) [µM]	GI50 (SNB-75) [µM]	GI50 (SR) [µM]	GI50 (NCI-H322M) [µM]	GI50 (OVCAR-4) [µM]
COc1cc(C23OCC24C2COC(c5cc6c(cc53)OCO6)C24)cc(OC)c1OC (stereo unspecified)	< 0.01	< 0.01	0.0182	< 0.01	< 0.01	< 0.01	< 0.01	< 0.01	–	–	–	–	–
COc1cc([C@]23OC[C@H](Cc4cc5c(cc42)OCO5)[C@H]3COC(C)=O)cc(OC)c1OC	19.1	13.8	12.3	25.1	10	–	–	1.86	25.7	–	–	–	–
COc1cc([C@@H]2c3cc4c(cc3[C@H]3OC[C@@H]2[C@@H]3CO)OCO4)cc(OC)c1OC	17.8	30.2	32.4	47.9	18.2	24	30.2	6.76	58.9	–	–	–	–
COc1cc([C@]23OC[C@H](Cc4cc5c(cc42)OCO5)[C@@H]3CO)cc(OC)c1OC	2.51	2.88	4.07	4.37	4.27	1.45	2.63	0.295	–	2.69	0.589	6.17	23.4
COc1cc([C@]23OC[C@H](Cc4cc5c(cc42)OCO5)[C@H]3CO)cc(OC)c1OC	3.89	0.0437	10.5	0.219	0.0776	0.182	4.47	7.41	4.79	–	–	–	–
COc1cc2c(c(OC)c1OC)OC[C@@H]1[C@H]2c2cc3c(cc2C[C@H]1C)OCO3	20.9	31.6	38	> 75.9	30.2	33.1	> 75.9	11.5	> 75.9	12.3	19.1	> 75.9	37.2
COc1cc2c(cc1OC)[C@]1(c3cc(OC)c(OC)c(OC)c3)OC[C@H](C2)[C@@H]1CO	17.8	30.2	47.9	47.9	63.1	24	30.2	6.76	58.9	–	44.7	43.7	77.6
COc1cc2c(c(OC)c1OC)OC[C@H]1[C@H](COC(C)=O)Cc3cc4c(cc3[C@@H]21)OCO4	57.5	61.7	40.7	67.6	31.6	56.2	70.8	39.8	40.7	–	21.9	–	47.9
